# Screens: PubChem BioAssay, Johns Hopkins Ion Channel Center
# RGS4 inh: human RGS4 inhibition. actives 0.45% (n = 310,000). HEK293 M3R/RGS4 inducible, Fluo-4 calcium flux; hits give high values; triggered by carbachol at its EC20. P49798. B-score at 10 µM;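 active means B-score, a plate-corrected calcium signal, over three deviations above library mean, with baseline fluorescence within five deviations of library mean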;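 further: RGS4 expression induced by doxycycline in cells with stable M3 receptor; B-score is computed from the integrated fluorescence ratio over baseline after carbachol; higher B-score means a larger calcium signal and so more RGS4 inhibition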
# Target sequence (P49798 whole entry, looked up): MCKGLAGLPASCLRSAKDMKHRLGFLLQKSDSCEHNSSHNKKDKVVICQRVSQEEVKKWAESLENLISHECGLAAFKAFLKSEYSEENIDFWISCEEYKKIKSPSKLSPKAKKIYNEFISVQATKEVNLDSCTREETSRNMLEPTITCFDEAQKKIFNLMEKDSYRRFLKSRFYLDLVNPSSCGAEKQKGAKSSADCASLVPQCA
# MrgX1 agonist: agonists of human MrgX1 receptor; MrgX1-HEK293 cells, Fluo-4 calcium fluorescence, agonist mode; hits give high values; actives 0.44% (n = 310,000); Q96LB2; B-score at 10 µM;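 active means calcium response B-score plate-corrected fluorescence ratio at least 3 library SD, with starting fluorescence B-score inside 5 SD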
# Target sequence (Q96LB2 whole entry, looked up): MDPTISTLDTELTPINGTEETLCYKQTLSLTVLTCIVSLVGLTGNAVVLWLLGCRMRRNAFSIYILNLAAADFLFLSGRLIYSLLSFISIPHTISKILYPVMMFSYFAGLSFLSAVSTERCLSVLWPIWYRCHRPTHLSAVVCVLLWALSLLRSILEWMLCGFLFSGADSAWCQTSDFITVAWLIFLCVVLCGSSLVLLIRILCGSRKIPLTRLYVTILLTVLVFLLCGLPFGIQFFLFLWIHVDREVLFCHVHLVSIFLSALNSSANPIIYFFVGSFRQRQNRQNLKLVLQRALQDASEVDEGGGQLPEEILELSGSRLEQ
#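 Material: MrgX1-expressing HEK293 cells; input: 15,000 cells per well; doses: test compound given as first of three sequential additions; schedule: overnight plating before 1 h dye loading; technique: Fluo-4 NW calcium-flux fluorescence, kinetic read; evaluation: baseline-normalised fluorescence change ratio, B-scored; control set: plate-wise positive and negative controls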
# MrgX1 antagonist: human MrgX1 receptor antagonism, primary screen | Q96LB2 | actives 1.3% (n = 310,000) | AID 588676 | MRGX1-HEK293 calcium flux, Fluo-4, BAM8-22 antagonism; hits give low values | B-score at 10 µM;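 active means calcium-response B-score plate-corrected more than 3 library SD below zero, starting fluorescence within 5 deviations, no agonist response on first addition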;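 further: peak minus trough fluorescence over baseline after final BAM8-22 challenge near maximal dose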
# MrgX1 PAM: human MrgX1 positive allosteric modulation, primary screen; AID 588675; actives 0.63% (n = 310,000); B-score at 10 µM; MrgX1-HEK293, Fluo-4 calcium flux, FDSS; hits give high values;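 active means plate-corrected calcium response at least 3 library SD above typical, normal starting fluorescence, not activating the receptor alone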;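 further: compound read alongside a low EC10 to EC30 dose of BAM8-22 agonist; peak minus trough fluorescence over baseline measured at the second addition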
# RGS4 act: potentiators or activators of RGS4; HEK293 M3R/inducible RGS4, carbachol calcium flux Fluo4; hits give low values; B-score at 10 µM; actives 0.92% (n = 310,000);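 active means B-score of the integrated calcium signal more than 4 SD below the library mean, with starting fluorescence not abnormally high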;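 further: negative B-score means reduced calcium response which marks RGS4 activation or potentiation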
#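 test system = M3R-expressing HEK293 line, RGS4 induced by doxycycline | probe or stimulus = carbachol at ECmax as muscarinic agonist stimulus | timing = dye loading 30 min 37 °C, buffer rest 30 min RT | signal = calcium dye Fluo4 fluorescence | evaluation = B score from integrated fluorescence ratio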
# * marks the source's active call; other numbers are inactive results; i = inactive; . = no result shown. A selection: hits, their analogues and other compounds. The true share with any hit is near 3.5%.
SMILES,RGS4 inh,MrgX1 agonist,MrgX1 antagonist,MrgX1 PAM,RGS4 act
Cc1ccc(S(=O)(=O)N(CC(=O)N=Nc2c(O)[nH]c3ccccc23)c2cccc(C)c2)cc1,i,i,i,i,i
COc1cccc(C2c3c(-c4cc(Cl)c(C)cc4O)n[nH]c3C(=O)N2Cc2cccnc2)c1 (stereo unspecified),11*,i,i,i,i
Cc1nnc2n(c1=O)C(CS(=O)(=O)c1ccccc1)CS2 (stereo unspecified),i,i,i,i,i
CCCCOc1ccc(/C=C2/Sc3ccccc3C2=O)cc1,i,i,i,i,i
COC(=O)C(C)Oc1ccc2c(c1)O/C(=C\c1ccco1)C2=O (stereo unspecified),i,i,i,i,-9.1*
COc1ccc(-c2nc(CSCC(=O)NCc3ccco3)c(C)o2)cc1,i,i,-5.4*,i,i
O=C(C[n+]1ccccc1)Nc1ccc(Oc2ccccc2)cc1,i,i,i,i,-7.6*
Cc1cc(N2CCCC2)ccc1/C=C1/C(=O)N(C)C(=S)N1C,i,i,i,i,i
O=C(NNC(=S)NC(=O)c1ccccc1)c1ccc([N+](=O)[O-])cc1,i,77*,i,i,i
Cc1ccc(C(=O)/C=C/c2cc(Br)cc(Br)c2O)o1,i,i,-5.3*,i,i
CCCCCOc1ccc(CSC(=N)N)cc1[N+](=O)[O-],i,49*,i,i,-7.8*
CC1=C(C(=O)Nc2ccccc2C(=O)N2CCC(C)CC2)SCCO1,i,i,i,i,i
Cc1ccc(C2=NC3(CCCC3)NC2=S)cc1,i,i,i,i,i
Cc1nc(N2CCN(Cc3ccccc3)CC2)nc2c1C(=O)CC(C)C2 (stereo unspecified),i,i,i,i,i
O=C(/C=C/c1cc(Br)ccc1O)c1ccco1,i,39*,i,i,i
CN1/C(=C/C2CC(=O)N(c3cccc4ccccc34)C2=O)C(C)(C)c2ccccc21 (stereo unspecified),i,i,i,i,i
CCCc1cc(=O)[nH]c(SCC(=O)NC2CCCc3ccccc32)n1 (stereo unspecified),i,i,i,i,i
O=C(NC1CCCC1)c1cc(COc2ccc3ncccc3c2)on1,i,i,i,i,i
CCCCNC(=O)c1sc(=S)n2c1[nH]c(=O)c1ccccc12,i,63*,i,i,i
CCOC(=O)N1CCN(C(=O)c2cc3c(-c4cccc(OC)c4)nn(C)c3s2)CC1,i,i,i,i,-7.1*
CCC(C)(C)n1nnnc1C(c1ccc(C)cc1)N1CCC(C)CC1 (stereo unspecified),i,i,i,i,i
N#CC(c1ccc(Cl)cc1)c1ccc2c(C(F)(F)F)cc(C(F)(F)F)nc2n1 (stereo unspecified),i,i,i,i,-8.1*
O=[N+]([O-])c1ccccc1S(=O)(=O)Nc1cccc(-c2ccc3nncn3n2)c1,i,27*,i,i,i
O=C1NN(c2ccccc2)C(=O)/C1=C/c1cccs1,i,43*,i,i,i
NC(=O)C(CC(=O)O)NC(=O)[C@@H]1CCOc2c(I)cc([N+](=O)[O-])cc2C(=O)N[C@@H](CCC(=O)O)C(=O)N[C@@H](CO)C(=O)N1 (stereo partly specified),.,i,-6.1*,i,.
SMILES,RGS4 inh,MrgX1 agonist,MrgX1 antagonist,MrgX1 PAM,RGS4 act
Cc1nnc2ccc(-c3cccc(NS(=O)(=O)c4ccccc4[N+](=O)[O-])c3)nn12,i,29*,i,i,i
O=S(=O)(Nc1nc2ccccc2[nH]1)c1ccc2ccccc2c1,i,i,i,i,-9.6*
COc1ccc(NC(=S)NNC(=O)c2ccco2)c(OC)c1,i,i,-5.3*,i,i
COCCNC(=O)c1ccc2c(c1)ncn2-c1cccc(C)c1,i,i,i,i,i
O=C(NCCS(=O)(=O)NCCCc1ccccc1)c1ccccc1,i,i,i,i,i
CCOc1ccc(C2CC(c3cccc(Cl)c3)n3nc(N)nc3N2)cc1 (stereo unspecified),i,i,i,i,i
CCn1cc(C2=NOC(C(=O)Nc3cccc(C(C)=O)c3)C2)c(C)n1 (stereo unspecified),i,i,-4.8*,i,i
C[C@@H](NC(=O)c1cc2c([nH]c3ccccc32)c(-c2ccccc2)n1)C(=O)O,i,i,i,i,i
Cc1cc[n+](C(C)C(=O)c2ccc(-c3ccccc3)cc2)cc1 (stereo unspecified),i,i,i,i,-9.4*
CCC(NC(=S)NC1CCCCC1)c1ccc(C(C)C)cc1 (stereo unspecified),i,i,-5.3*,i,-8.5*
Cc1ccc(C(=O)Nc2ccc(C(=O)N3CCCCC3)cc2)o1,i,i,i,i,i
CC(=O)Nc1ccc2c(c1)N(S(=O)(=O)c1cccs1)CCC2,i,i,i,i,i
COc1ccc(Cl)cc1/C=C(\C#N)C(N)=O,i,30*,i,i,i
Cc1c(N=C(N)/N=C(\N)Nc2ccccc2)c(=O)n(-c2ccccc2)n1C,i,i,-4.6*,i,i
COCCC(=O)N1CCC(Oc2ccc(C(=O)NCCc3ccccn3)cc2)CC1,i,i,i,i,i
O=C(NCc1ccccn1)c1ccc(Cl)c(NC2=NC3CS(=O)(=O)CC3S2)c1 (stereo unspecified),i,i,i,i,i
CC(=O)n1cc(N(C(=O)CCl)c2ccc(C)cc2)c2ccccc21,i,i,i,i,-7.2*
O=C(c1nn(Cc2ccccc2)c(=O)c2ccccc12)N1CCN(c2ccccn2)CC1,i,i,i,i,i
CCOC(=O)[C@H]1[C@H]2COc3ccc(C)cc3[C@@H]2N2C(=O)c3ccccc3NC(=O)[C@@]12C,.,i,i,i,.
Cc1c(Br)c([N+](=O)[O-])nn1CCCC(=O)N1CCN(c2ccccc2)CC1,i,i,i,i,i
CCC1=C(OC(=O)N(CC)CC)N2C(=O)OC(=NCC3CC3)[C@]2(Cc2ccccc2)[C@H]2C1=CC[C@H]1C(=O)NC(=O)[C@H]12,i,i,-8.1*,i,i
COc1ccc(N=CC2=C(O)CC(C)(C)CC2=O)cc1,i,i,-6.5*,i,i
